Measurements taken from ChEMBL document CHEMBL3525985, “Regiospecificity and stereospecificity of human UDP-glucuronosyltransferases in the glucuronidation of estriol, 16-epiestriol, 17-epiestriol, and 13-epiestradiol” (Drug Metab Dispos, 2013).

How the values were obtained:
Assay type in all cases: ADME
[1] = target: T1, UDP-glucuronosyltransferase 2B7 (Homo sapiens, UniProt P16662); assay: Drug metabolism assessed as recombinant human C-terminal His-tagged UGT2B7-mediated 17-epiestriol-17-glucuronide formation at 4 mg after 5 hrs by NMR spectroscopic analysis in presence of UDPGA; conditions: recombinant enzyme
T1 sequence (P16662 whole entry): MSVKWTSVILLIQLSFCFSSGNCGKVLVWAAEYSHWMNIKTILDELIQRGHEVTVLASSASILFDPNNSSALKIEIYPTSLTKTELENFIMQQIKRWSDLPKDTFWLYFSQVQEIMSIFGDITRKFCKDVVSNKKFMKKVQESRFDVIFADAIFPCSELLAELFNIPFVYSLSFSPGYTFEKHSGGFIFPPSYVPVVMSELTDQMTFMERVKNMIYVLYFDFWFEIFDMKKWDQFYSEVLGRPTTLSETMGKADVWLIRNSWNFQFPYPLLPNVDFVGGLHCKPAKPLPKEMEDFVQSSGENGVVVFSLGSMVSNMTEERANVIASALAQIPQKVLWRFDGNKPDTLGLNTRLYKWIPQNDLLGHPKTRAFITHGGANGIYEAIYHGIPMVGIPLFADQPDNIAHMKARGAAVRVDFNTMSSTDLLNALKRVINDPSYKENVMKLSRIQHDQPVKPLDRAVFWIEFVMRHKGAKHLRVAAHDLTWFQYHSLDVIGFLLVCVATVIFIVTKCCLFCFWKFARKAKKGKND
Summary of the method: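 Preparative biosynthesis: 4 mg 17-epiestriol with fresh UGT2B7-enriched insect-cell homogenate (about 500 mg total protein) in 25 ml. Contained 50 mM phosphate pH 7.4, 10 mM MgCl₂, 50 mM UDPGA and 10% DMSO. Glucuronides fractionated by HPLC with 0.1% HCOOH eluent and 280 nm UV, then concentrated and lyophilized for NMR.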

[2] = target: T1, UDP-glucuronosyltransferase 2B7; assay: Drug metabolism assessed as recombinant human C-terminal His-tagged UGT2B7-mediated 17-epiestriol-17-glucuronide formation at 200 uM after 15 to 60 mins by HPLC analysis in presence of UDPGA; conditions: recombinant enzyme
Summary of the method: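 Membranes (5 or 50 µg) from insect cells expressing His-tagged UGT2B7, with 200 µM aglycone in 50 mM phosphate pH 7.4, 10 mM MgCl₂, 5 mM UDPGA and 10% DMSO (final), 15–60 min at 37°C. Stopped with perchloric acid on ice, supernatant run on HPLC. Done in triplicate with no-UDPGA controls; rates normalized to relative UGT expression.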

[3] = target: T2, UDP-glucuronosyltransferase 2B4 (Homo sapiens, UniProt P06133); assay: Drug metabolism assessed as recombinant human C-terminal His-tagged UGT2B4-mediated 16-epiestriol-16-glucuronide formation after 15 to 60 mins by Michaelis-Menten equation analysis in presence of UDPGA; conditions: recombinant enzyme
T2 sequence (P06133 whole entry): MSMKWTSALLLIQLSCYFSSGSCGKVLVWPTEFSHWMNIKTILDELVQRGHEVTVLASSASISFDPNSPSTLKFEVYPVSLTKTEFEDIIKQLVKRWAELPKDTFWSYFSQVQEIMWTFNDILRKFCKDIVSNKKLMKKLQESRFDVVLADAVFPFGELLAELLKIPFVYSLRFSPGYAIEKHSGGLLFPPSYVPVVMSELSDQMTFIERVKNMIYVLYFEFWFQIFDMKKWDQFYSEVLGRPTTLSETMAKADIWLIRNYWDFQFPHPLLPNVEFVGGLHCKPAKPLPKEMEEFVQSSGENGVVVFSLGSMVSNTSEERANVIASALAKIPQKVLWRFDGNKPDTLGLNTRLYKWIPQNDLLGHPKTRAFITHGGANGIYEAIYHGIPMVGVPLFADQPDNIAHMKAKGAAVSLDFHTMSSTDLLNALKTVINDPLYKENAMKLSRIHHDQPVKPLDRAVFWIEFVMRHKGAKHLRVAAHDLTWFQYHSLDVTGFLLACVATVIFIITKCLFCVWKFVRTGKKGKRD

[4] = target: T3, UDP-glucuronosyltransferase 2B17 (Homo sapiens, UniProt O75795); assay: Drug metabolism assessed as recombinant human C-terminal His-tagged UGT2B17-mediated 16-epiestriol-16-glucuronide formation after 15 to 60 mins by Michaelis-Menten equation analysis in presence of UDPGA; conditions: recombinant enzyme
T3 sequence (O75795 whole entry): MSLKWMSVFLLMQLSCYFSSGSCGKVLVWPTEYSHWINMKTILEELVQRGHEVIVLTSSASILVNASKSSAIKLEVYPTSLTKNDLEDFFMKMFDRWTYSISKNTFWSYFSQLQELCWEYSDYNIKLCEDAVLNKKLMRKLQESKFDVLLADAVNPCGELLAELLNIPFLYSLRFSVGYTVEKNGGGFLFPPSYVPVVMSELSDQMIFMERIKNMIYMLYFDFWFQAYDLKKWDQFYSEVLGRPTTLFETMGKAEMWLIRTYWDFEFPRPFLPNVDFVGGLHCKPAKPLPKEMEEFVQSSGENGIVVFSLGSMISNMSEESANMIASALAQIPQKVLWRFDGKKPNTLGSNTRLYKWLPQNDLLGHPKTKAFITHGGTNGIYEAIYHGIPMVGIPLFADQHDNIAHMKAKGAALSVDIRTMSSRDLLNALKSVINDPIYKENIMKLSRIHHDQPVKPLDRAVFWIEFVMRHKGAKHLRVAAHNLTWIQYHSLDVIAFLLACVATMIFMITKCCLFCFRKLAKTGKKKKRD

[5] = target: T1, UDP-glucuronosyltransferase 2B7; assay: Drug metabolism assessed as recombinant human C-terminal His-tagged UGT2B7-mediated 16-epiestriol-16-glucuronide formation after 15 to 60 mins by Michaelis-Menten equation analysis in presence of UDPGA; conditions: recombinant enzyme
Summary of the method: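 For kinetics, the aglycone ranged from 0.2 to 300 μM in DMSO (10% final) with 5 mM UDPGA, 10 mM MgCl₂ and 50 mM phosphate pH 7.4. Enzyme was UGT-enriched insect cell membranes. Incubation was 15–60 min at 37°C, in triplicate, keeping substrate consumption ≤10%. Products were measured by HPLC and fitted to Michaelis-Menten. Rates were normalized to expression level.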

[6] = target: UDP-glucuronosyltransferase 1A10 (Homo sapiens, UniProt Q9HAW8, F93G); assay: Drug metabolism assessed as human UGT1A10 F93G mutant-mediated estradiol-3-glucuronide formation at 200 uM after 15 to 60 mins by HPLC analysis in presence of UDPGA
UDP-glucuronosyltransferase 1A10, sequence (Q9HAW8 26-530 F93G limits assumed): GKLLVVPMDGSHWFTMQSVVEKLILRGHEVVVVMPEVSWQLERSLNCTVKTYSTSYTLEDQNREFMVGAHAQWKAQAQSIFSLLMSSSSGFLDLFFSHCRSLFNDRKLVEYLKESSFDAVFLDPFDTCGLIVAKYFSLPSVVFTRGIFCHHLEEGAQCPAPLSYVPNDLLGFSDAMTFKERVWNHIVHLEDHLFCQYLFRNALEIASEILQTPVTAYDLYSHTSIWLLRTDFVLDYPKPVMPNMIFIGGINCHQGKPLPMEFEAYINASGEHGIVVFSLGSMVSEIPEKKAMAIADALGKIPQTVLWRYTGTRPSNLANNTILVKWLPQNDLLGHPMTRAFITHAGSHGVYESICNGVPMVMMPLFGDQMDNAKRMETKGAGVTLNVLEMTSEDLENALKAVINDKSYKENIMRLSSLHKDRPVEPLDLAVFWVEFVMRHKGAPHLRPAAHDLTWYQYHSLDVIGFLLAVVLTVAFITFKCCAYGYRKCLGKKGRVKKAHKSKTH
Summary of the method: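 Screening at a single substrate concentration of 200 μM, in triplicate. The reaction used 5 or 50 µg of UGT-enriched insect cell membranes in 50 mM phosphate pH 7.4 with 10 mM MgCl₂ and 5 mM UDPGA, 10% final DMSO. Incubation was 15–60 min at 37°C. Perchloric acid stopped the reaction and supernatants were analysed by HPLC. Controls lacked UDPGA. Rates were normalized to relative UGT expression level.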

[7] = target: T2, UDP-glucuronosyltransferase 2B4; assay: Drug metabolism assessed as recombinant human C-terminal His-tagged UGT2B4-mediated estriol-16-glucuronide formation after 15 to 60 mins by Michaelis-Menten equation analysis in presence of UDPGA; conditions: recombinant enzyme

C[C@]12CC[C@@H]3c4ccc(O)cc4CC[C@H]3[C@@H]1C[C@@H](O)[C@H]2O
Drug metabolism [1]: metabolite_detected | Drug metabolism [2]: metabolite_detected

C[C@]12CC[C@@H]3c4ccc(O)cc4CC[C@H]3[C@@H]1C[C@H](O)[C@@H]2O [EPIESTRIOL]
Drug metabolism [3]: 5 pmol/min/mg | Drug metabolism [4]: 5 pmol/min/mg | Drug metabolism [5]: 2700 pmol/min/mg

C[C@]12CC[C@@H]3c4ccc(O)cc4CC[C@H]3[C@@H]1CC[C@@H]2O [ESTRADIOL]
Drug metabolism [6]: metabolite_detected

C[C@]12CC[C@@H]3c4ccc(O)cc4CC[C@H]3[C@@H]1C[C@@H](O)[C@@H]2O [ESTRIOL]
Drug metabolism [7]: 4 pmol/min/mg
